Where a SMILES comes first, the peptide text is derived from it.
target: BCL2L1/BAD (Homo sapiens, UniProt Q07817); experiment: Inhibition of BAD/His-SUMO tagged BCL-XL (1 to 209 residues; missing 27 to 82 residues) (unknown origin) overexpressed in Escherichia coli BL21 protein-protein interaction by fluorescence anisotropy competition assay
Summary of the method: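 Final conditions: 200 nM BCL-xL, 50 nM tracer, 20 mM Tris, 150 mM NaCl, pH 7.6, 20 °C, with peptide titrated. Tracer Kd for BCL-xL was determined beforehand by direct titration (6 nM-125 μM protein).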

Sequence of BCL2L1/BAD (Q92934 whole entry, the tested form may be a part): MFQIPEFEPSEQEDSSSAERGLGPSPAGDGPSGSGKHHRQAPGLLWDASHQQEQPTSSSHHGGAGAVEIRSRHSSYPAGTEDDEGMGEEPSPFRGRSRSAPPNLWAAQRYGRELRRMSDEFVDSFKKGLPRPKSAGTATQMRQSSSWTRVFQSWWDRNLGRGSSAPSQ
Sequence of BCL2L1/BAD (Q07817 whole entry, the tested form may be a part): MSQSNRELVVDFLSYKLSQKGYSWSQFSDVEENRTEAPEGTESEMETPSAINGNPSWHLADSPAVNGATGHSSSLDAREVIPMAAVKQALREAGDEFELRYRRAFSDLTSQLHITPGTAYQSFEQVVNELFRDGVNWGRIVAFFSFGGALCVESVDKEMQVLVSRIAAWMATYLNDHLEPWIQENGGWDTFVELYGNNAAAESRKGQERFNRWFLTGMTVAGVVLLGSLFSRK

| SMILES | IC50 |
| --- | --- |
| CSCC[C@H](NC(=O)[C@H](CCCNC(=N)N)NC(=O)[C@H](CCCNC(=N)N)NC(=O)[C@H](CC(C)C)NC(=O)[C@H](CCC(=O)O)NC(=O)[C@H](CCCNC(=N)N)NC(=O)CNC(=O)[C@H](Cc1ccc(O)cc1)NC(=O)[C@H](CCCNC(=N)N)NC(C)=O)C(=O)N[C@@H](CO)C(=O)N[C@H]1CS2=S(C[C@@H](C(=O)N[C@@H](CO)C(=O)N[C@@H](Cc3ccccc3)C(=O)N[C@@H](CCCCN)C(=O)N[C@@H](CCCCN)C(N)=O)NC(=O)[C@H](C(C)C)NC(=O)[C@H](Cc3ccccc3)NC(=O)[C@H](CCC(=O)O)NC1=O)C(=O)NC2=O (stereo partly specified) | > 50 µM |
| CSCC[C@H](NC(=O)[C@H](CCCNC(=N)N)NC(=O)[C@H](CCCNC(=N)N)NC(=O)[C@H](CC(C)C)NC(=O)[C@@H]1CS2=S(C[C@H](NC(C)=O)C(=O)N[C@@H](Cc3ccc(O)cc3)C(=O)NCC(=O)N[C@@H](CCCNC(=N)N)C(=O)N1)C(=O)NC2=O)C(=O)N[C@@H](CO)C(=O)N[C@@H](CC(=O)O)C(=O)N[C@@H](CCC(=O)O)C(=O)N[C@@H](Cc1ccccc1)C(=O)N[C@H](C(=O)N[C@@H](CC(=O)O)C(=O)N[C@@H](CO)C(=O)N[C@@H](Cc1ccccc1)C(=O)N[C@@H](CCCCN)C(=O)N[C@@H](CCCCN)C(N)=O)C(C)C (stereo partly specified) | 5.5 µM |
| CSCC[C@H](NC(=O)[C@H](CCCNC(=N)N)NC(=O)[C@@H]1CS2=S(C[C@H](NC(=O)[C@H](Cc3ccc(O)cc3)NC(=O)[C@H](CCCNC(=N)N)NC(C)=O)C(=O)N[C@@H](CCCNC(=N)N)C(=O)N[C@@H](CCC(=O)O)C(=O)N[C@@H](CC(C)C)C(=O)N1)C(=O)NC2=O)C(=O)N[C@@H](CO)C(=O)N[C@@H](CC(=O)O)C(=O)N[C@@H](CCC(=O)O)C(=O)N[C@@H](Cc1ccccc1)C(=O)N[C@H](C(=O)N[C@@H](CC(=O)O)C(=O)N[C@@H](CO)C(=O)N[C@@H](Cc1ccccc1)C(=O)N[C@@H](CCCCN)C(=O)N[C@@H](CCCCN)C(N)=O)C(C)C (stereo partly specified) | > 50 µM |
| CSCC[C@H](NC(=O)[C@H](CCCNC(=N)N)NC(=O)[C@H](CCCNC(=N)N)NC(=O)[C@H](CC(C)C)NC(=O)[C@H](CS)NC(=O)[C@H](CCCNC(=N)N)NC(=O)CNC(=O)[C@H](Cc1ccc(O)cc1)NC(=O)[C@H](CS)NC(C)=O)C(=O)N[C@@H](CO)C(=O)N[C@@H](CC(=O)O)C(=O)N[C@@H](CCC(=O)O)C(=O)N[C@@H](Cc1ccccc1)C(=O)N[C@H](C(=O)N[C@@H](CC(=O)O)C(=O)N[C@@H](CO)C(=O)N[C@@H](Cc1ccccc1)C(=O)N[C@@H](CCCCN)C(=O)N[C@@H](CCCCN)C(N)=O)C(C)C (Ac-CYGRCLRRMSDEFVDSFKK-NH2) | 5.1 µM |
| CSCC[C@H](NC(=O)[C@H](CS)NC(=O)[C@H](CCCNC(=N)N)NC(=O)[C@H](CC(C)C)NC(=O)[C@H](CCC(=O)O)NC(=O)[C@H](CS)NC(=O)CNC(=O)[C@H](Cc1ccc(O)cc1)NC(=O)[C@H](CCCNC(=N)N)NC(C)=O)C(=O)N[C@@H](CO)C(=O)N[C@@H](CC(=O)O)C(=O)N[C@@H](CCC(=O)O)C(=O)N[C@@H](Cc1ccccc1)C(=O)N[C@H](C(=O)N[C@@H](CC(=O)O)C(=O)N[C@@H](CO)C(=O)N[C@@H](Cc1ccccc1)C(=O)N[C@@H](CCCCN)C(=O)N[C@@H](CCCCN)C(N)=O)C(C)C (Ac-RYGCELRCMSDEFVDSFKK-NH2) | 6.8 µM |

Results, then the compound that gave them:

| IC50 | SMILES |
| --- | --- |
| > 50 µM | CSCC[C@H](NC(=O)[C@@H]1CS2=S(C[C@H](NC(=O)CNC(=O)[C@H](Cc3ccc(O)cc3)NC(=O)[C@H](CCCNC(=N)N)NC(C)=O)C(=O)N[C@@H](CCC(=O)O)C(=O)N[C@@H](CC(C)C)C(=O)N[C@@H](CCCNC(=N)N)C(=O)N1)C(=O)NC2=O)C(=O)N[C@@H](CO)C(=O)N[C@@H](CC(=O)O)C(=O)N[C@@H](CCC(=O)O)C(=O)N[C@@H](Cc1ccccc1)C(=O)N[C@H](C(=O)N[C@@H](CC(=O)O)C(=O)N[C@@H](CO)C(=O)N[C@@H](Cc1ccccc1)C(=O)N[C@@H](CCCCN)C(=O)N[C@@H](CCCCN)C(N)=O)C(C)C (stereo partly specified) |
| > 50 µM | CSCC[C@@H]1NC(=O)[C@H](CCCNC(=N)N)NC(=O)[C@@H](NC(=O)[C@H](CC(C)C)NC(=O)[C@H](CCC(=O)O)NC(=O)[C@H](CCCNC(=N)N)NC(=O)CNC(=O)[C@H](Cc2ccc(O)cc2)NC(=O)[C@H](CCCNC(=N)N)NC(C)=O)CS2=S(C[C@@H](C(=O)N[C@@H](CCC(=O)O)C(=O)N[C@@H](Cc3ccccc3)C(=O)N[C@H](C(=O)N[C@@H](CC(=O)O)C(=O)N[C@@H](CO)C(=O)N[C@@H](Cc3ccccc3)C(=O)N[C@@H](CCCCN)C(=O)N[C@@H](CCCCN)C(N)=O)C(C)C)NC(=O)[C@H](CO)NC1=O)C(=O)NC2=O (stereo partly specified) |
| > 50 µM | CSCC[C@H](NC(=O)[C@H](CCCNC(=N)N)NC(=O)[C@H](CCCNC(=N)N)NC(=O)[C@H](CC(C)C)NC(=O)[C@H](CCC(=O)O)NC(=O)[C@H](CCCNC(=N)N)NC(=O)CNC(=O)[C@H](Cc1ccc(O)cc1)NC(=O)[C@H](CCCNC(=N)N)NC(C)=O)C(=O)N[C@H]1CS2=S(C[C@@H](C(=O)N[C@@H](CC(=O)O)C(=O)N[C@@H](CO)C(=O)N[C@@H](Cc3ccccc3)C(=O)N[C@@H](CCCCN)C(=O)N[C@@H](CCCCN)C(N)=O)NC(=O)[C@H](Cc3ccccc3)NC(=O)[C@H](CCC(=O)O)NC(=O)[C@H](CC(=O)O)NC1=O)C(=O)NC2=O (stereo partly specified) |
| > 50 µM | CSCC[C@H](NC(=O)[C@H](CCCNC(=N)N)NC(=O)[C@H](CCCNC(=N)N)NC(=O)[C@H](CC(C)C)NC(=O)[C@H](CCC(=O)O)NC(=O)[C@H](CCCNC(=N)N)NC(=O)CNC(=O)[C@H](Cc1ccc(O)cc1)NC(=O)[C@H](CCCNC(=N)N)NC(C)=O)C(=O)N[C@@H](CO)C(=O)N[C@@H](CC(=O)O)C(=O)N[C@H]1CS2=S(C[C@@H](C(=O)N[C@@H](Cc3ccccc3)C(=O)N[C@@H](CCCCN)C(=O)N[C@@H](CCCCN)C(N)=O)NC(=O)[C@H](CC(=O)O)NC(=O)[C@H](C(C)C)NC(=O)[C@H](Cc3ccccc3)NC1=O)C(=O)NC2=O (stereo partly specified) |
| 11.8 µM | CSCC[C@H](NC(=O)[C@H](CCCNC(=N)N)NC(=O)[C@H](CS)NC(=O)[C@H](CC(C)C)NC(=O)[C@H](CCC(=O)O)NC(=O)[C@H](CCCNC(=N)N)NC(=O)[C@H](CS)NC(=O)[C@H](Cc1ccc(O)cc1)NC(=O)[C@H](CCCNC(=N)N)NC(C)=O)C(=O)N[C@@H](CO)C(=O)N[C@@H](CC(=O)O)C(=O)N[C@@H](CCC(=O)O)C(=O)N[C@@H](Cc1ccccc1)C(=O)N[C@H](C(=O)N[C@@H](CC(=O)O)C(=O)N[C@@H](CO)C(=O)N[C@@H](Cc1ccccc1)C(=O)N[C@@H](CCCCN)C(=O)N[C@@H](CCCCN)C(N)=O)C(C)C (Ac-RYCRELCRMSDEFVDSFKK-NH2) |
| > 50 µM | CSCC[C@H](NC(=O)[C@H](CCCNC(=N)N)NC(=O)[C@H](CS)NC(=O)[C@H](CC(C)C)NC(=O)[C@H](CCC(=O)O)NC(=O)[C@H](CCCNC(=N)N)NC(=O)CNC(=O)[C@H](Cc1ccc(O)cc1)NC(=O)[C@H](CCCNC(=N)N)NC(C)=O)C(=O)N[C@@H](CO)C(=O)N[C@@H](CS)C(=O)N[C@@H](CCC(=O)O)C(=O)N[C@@H](Cc1ccccc1)C(=O)N[C@H](C(=O)N[C@@H](CC(=O)O)C(=O)N[C@@H](CO)C(=O)N[C@@H](Cc1ccccc1)C(=O)N[C@@H](CCCCN)C(=O)N[C@@H](CCCCN)C(N)=O)C(C)C (Ac-RYGRELCRMSCEFVDSFKK-NH2) |
